According to ChEMBL document CHEMBL4689842, “EUbOPEN Chemogenomics Library wave 1” (2021):

Key:
Assay type in all cases: toxicity, cell-based
[1] = tested on: Fibroblast; assay: Multiplex assay against human fibroblast
Procedure, shortened: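 Compound was added to live cells that had been stained at seeding with Hoechst33342, BioTracker Green Microtubule Cytoskeleton Dye, MitoTracker Red and Annexin V Alexa Fluor 680, and imaging followed on a CQ1 microscope at 37°C and 5% CO2. CellPathfinder machine-learning gating divided cells into Hoechst high-intensity objects or normal cells, normal cells into healthy, pyknosed or fragmented nuclei, and pyknosed cells into mitotic or apoptotic. Tubulin, mitochondrial-mass and membrane-permeability phenotypes are per cents of healthy-nucleus cells.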

[2] = tested on: HEK-293T; assay: Incucyte cell viability with HEK293T; settings: human, 10 µM, compound concentration 10 uM; further: filed as whole numbers so only -1 and 0 and 1 occur
[3] = tested on: U2OS; assay: Incucyte cell viability with U2OS; settings: human, 10 µM, compound concentration 10 uM; further: filed as whole numbers so only -1 and 0 and 1 occur
[4] = 12 h, 1 µM, compound concentration 1 uM, replicate 1
[5] = 12 h, 1 µM, compound concentration 1 uM, replicate 2
[6] = 12 h, 10 µM, compound concentration 10 uM, replicate 1
[7] = 12 h, 10 µM, compound concentration 10 uM, replicate 2
[8] = 24 h, 1 µM, compound concentration 1 uM, replicate 1
[9] = 24 h, 1 µM, compound concentration 1 uM, replicate 2
[10] = 24 h, 10 µM, compound concentration 10 uM, replicate 1
[11] = 24 h, 10 µM, compound concentration 10 uM, replicate 2
[12] = 6 h, replicate number 1, timepoint 6 hours
[13] = 12 h, replicate number 1, timepoint 12 hours
[14] = 18 h, replicate number 1, timepoint 18 hours
[15] = 24 h, replicate number 1, timepoint 24 hours

Structure (SMILES): CNC(=O)c1cc(Oc2ccc(NC(=O)Nc3cc(C(C)(C)C)nn3-c3ccc4ncccc4c3)c(F)c2)ccn1 [REBASTINIB]
- Population Apoptotic (%) [1, 4]: 90%
- Population Fragmented Nuclei (%) [1, 4]: 24%
- Population Healthy Nuclei (%) [1, 4]: 66%
- Population Hoechst High Intensity Objects (%) [1, 4]: 10%
- Population Membrane Permeable-Phenotype (%) [1, 4]: 4%
- Population Mitochondria Different-Phenotype (%) [1, 4]: 2%
- Population Mitotic Cells (%) [1, 4]: 10%
- Population Normal (%) [1, 4]: 89%
- Population Pyknosed Nuclei (%) [1, 4]: 9%
- Population Tubulin-Different-Phenotype (%) [1, 4]: 4%
- Total Cell Count [1, 4]: 237
- Population Apoptotic (%) [1, 5]: 40%
- Population Fragmented Nuclei (%) [1, 5]: 56%
- Population Healthy Nuclei (%) [1, 5]: 32%
- Population Hoechst High Intensity Objects (%) [1, 5]: 38%
- Population Membrane Permeable-Phenotype (%) [1, 5]: 26%
- Population Mitochondria Different-Phenotype (%) [1, 5]: 6%
- Population Mitotic Cells (%) [1, 5]: 60%
- Population Normal (%) [1, 5]: 61%
- Population Pyknosed Nuclei (%) [1, 5]: 10%
- Population Tubulin-Different-Phenotype (%) [1, 5]: 26%
- Total Cell Count [1, 5]: 75
- Population Apoptotic (%) [1, 6]: 59%
- Population Fragmented Nuclei (%) [1, 6]: 20%
- Population Healthy Nuclei (%) [1, 6]: 59%
- Population Hoechst High Intensity Objects (%) [1, 6]: 8%
- Population Membrane Permeable-Phenotype (%) [1, 6]: 10%
- Population Mitochondria Different-Phenotype (%) [1, 6]: 16%
- Population Mitotic Cells (%) [1, 6]: 40%
- Population Normal (%) [1, 6]: 91%
- Population Pyknosed Nuclei (%) [1, 6]: 19%
- Population Tubulin-Different-Phenotype (%) [1, 6]: 44%
- Total Cell Count [1, 6]: 238
- Population Apoptotic (%) [1, 7]: 85%
- Population Fragmented Nuclei (%) [1, 7]: 54%
- Population Healthy Nuclei (%) [1, 7]: 24%
- Population Hoechst High Intensity Objects (%) [1, 7]: 45%
- Population Membrane Permeable-Phenotype (%) [1, 7]: 0%
- Population Mitochondria Different-Phenotype (%) [1, 7]: 37%
- Population Mitotic Cells (%) [1, 7]: 14%
- Population Normal (%) [1, 7]: 55%
- Population Pyknosed Nuclei (%) [1, 7]: 21%
- Population Tubulin-Different-Phenotype (%) [1, 7]: 50%
- Total Cell Count [1, 7]: 60
- Population Apoptotic (%) [1, 8]: 83%
- Population Fragmented Nuclei (%) [1, 8]: 24%
- Population Healthy Nuclei (%) [1, 8]: 64%
- Population Hoechst High Intensity Objects (%) [1, 8]: 12%
- Population Membrane Permeable-Phenotype (%) [1, 8]: 2%
- Population Mitochondria Different-Phenotype (%) [1, 8]: 2%
- Population Mitotic Cells (%) [1, 8]: 16%
- Population Normal (%) [1, 8]: 87%
- Population Pyknosed Nuclei (%) [1, 8]: 11%
- Population Tubulin-Different-Phenotype (%) [1, 8]: 3%
- Total Cell Count [1, 8]: 239
- Population Apoptotic (%) [1, 9]: 33%
- Population Fragmented Nuclei (%) [1, 9]: 56%
- Population Healthy Nuclei (%) [1, 9]: 37%
- Population Hoechst High Intensity Objects (%) [1, 9]: 30%
- Population Membrane Permeable-Phenotype (%) [1, 9]: 5%
- Population Mitochondria Different-Phenotype (%) [1, 9]: 10%
- Population Mitotic Cells (%) [1, 9]: 66%
- Population Normal (%) [1, 9]: 69%
- Population Pyknosed Nuclei (%) [1, 9]: 5%
- Population Tubulin-Different-Phenotype (%) [1, 9]: 31%
- Total Cell Count [1, 9]: 73
- Population Apoptotic (%) [1, 10]: 52%
- Population Fragmented Nuclei (%) [1, 10]: 24%
- Population Healthy Nuclei (%) [1, 10]: 57%
- Population Hoechst High Intensity Objects (%) [1, 10]: 14%
- Population Membrane Permeable-Phenotype (%) [1, 10]: 4%
- Population Mitochondria Different-Phenotype (%) [1, 10]: 28%
- Population Mitotic Cells (%) [1, 10]: 47%
- Population Normal (%) [1, 10]: 85%
- Population Pyknosed Nuclei (%) [1, 10]: 17%
- Population Tubulin-Different-Phenotype (%) [1, 10]: 54%
- Total Cell Count [1, 10]: 229
- Population Apoptotic (%) [1, 11]: 70%
- Population Fragmented Nuclei (%) [1, 11]: 52%
- Population Healthy Nuclei (%) [1, 11]: 22%
- Population Hoechst High Intensity Objects (%) [1, 11]: 33%
- Population Membrane Permeable-Phenotype (%) [1, 11]: 33%
- Population Mitochondria Different-Phenotype (%) [1, 11]: 44%
- Population Mitotic Cells (%) [1, 11]: 30%
- Population Normal (%) [1, 11]: 66%
- Population Pyknosed Nuclei (%) [1, 11]: 25%
- Population Tubulin-Different-Phenotype (%) [1, 11]: 44%
- Total Cell Count [1, 11]: 60
- Growth Rate ([2]; 0 h, replicate number 2, timepoint 0 hours): 0
- Growth Rate [2, 12]: 0
- Growth Rate [2, 13]: 0
- Growth Rate [2, 14]: 0
- Growth Rate [2, 15]: 0
- Growth Rate ([3]; 0 h, replicate number 1, timepoint 0 hours): 1
- Growth Rate [3, 12]: 0
- Growth Rate ([3]; 6 h, replicate number 2, timepoint 6 hours): 1
- Growth Rate [3, 13]: 0
- Growth Rate [3, 14]: 0
- Growth Rate [3, 15]: 0
